From ChEMBL document CHEMBL1122781, “[(Aminomethyl)aryloxy]acetic acid esters. A new class of high-ceiling diuretics. 1. Effects of nitrogen and aromatic nuclear substitution” (J Med Chem, 1984)

Experiments:
Canis familiaris [1] = assay: Diuretic activity was evaluated by measuring amount of Na+ during 0-6 h in urine of normotensive saline loaded dogs at 0.03 mg/kg, po; format: ADME, organism-based, Canis lupus familiaris; set-up: dose 0.03 mg/kg, route oral; conditions: dog, in vivo
Procedure, shortened: (§1)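 Conscious dogs, each given a single oral dose per experiment, with at least two dogs per dose. Urine volume is measured; aliquots are centrifuged and chilled. Heparinized venous blood (4 mL) is drawn at each urine collection. Urine and plasma are analyzed for Na+, K+, Cl−, urate and glucose. Result is mean Na+ excretion in mequiv kg−1 (6 h)−1.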

Rattus norvegicus [2] = assay: Diuretic activity was evaluated by measuring amount of Na+ during 0-6 h in urine of normotensive saline loaded rats at 0.3 mg/kg, po; format: ADME, organism-based; set-up: dose 0.3 mg/kg, route oral; conditions: in vivo
Procedure, shortened: (§2)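 Male normotensive Sprague–Dawley rats (275–375 g), eight per group. Test compound or vehicle (0.2% methylcellulose in water, 2 mL/kg) is given by mouth, followed at once by a 0.9% saline load equal to 5% of body weight. Rats are housed in metabolism cages without food or water. Urine is collected at 2, 6 and 24 h and assayed for Na+, K+, Cl−, uric acid and osmolality.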

[3] = Diuretic activity was evaluated by measuring amount of Na+ during 0-6 hr in urine of normotensive […] monkey at 10mg/kg, po; format: ADME, organism-based; conditions: simiiformes, in vivo
Procedure, shortened: (§3)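 Male and female cynomolgus monkeys, fasted 16–18 h with water until dosing, six per dose. Compound or vehicle is given through a nasogastric tube, then a 50 mL/kg water load. No food or water for 6 h in metabolism cages. Urine is collected at 0–1, 1–2, 2–4 and 4–6 h and analyzed for electrolytes, uric acid and glucose.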

Rattus norvegicus [4] = assay: Diuretic activity was evaluated by measuring amount of Na+ during 0-6 hr in urine of normotensive saline loaded rats at 0.1 mg/kg, po; format: ADME, organism-based; set-up: dose 0.1 mg/kg, route oral; conditions: in vivo; procedure, shortened: as §2
Rattus norvegicus [5] = assay: Diuretic activity was evaluated by measuring amount of Cl- during 0-6 hr in urine of normotensive saline loaded rats at 0.3mg/kg, po; format: ADME, organism-based; conditions: in vivo
Procedure, shortened: (§4)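 Male Sprague–Dawley rats (275–375 g), fed and watered ad libitum before testing but not during it, eight per group. Compound in 0.2% methylcellulose/water given orally at 2 mL/kg, immediately followed by a 0.9% saline load equal to 5% of body weight. Rats were kept in individual metabolism cages. Urine was sampled at 2, 6 and 24 h for volume, Na+, K+, Cl−, uric acid and osmolality.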

Rattus norvegicus [6] = assay: Diuretic activity was evaluated by measuring amount of K+ during 0-6 hr in urine of normotensive saline loaded rats at 0.3mg/kg, po; format: ADME, organism-based; conditions: in vivo; procedure, shortened: as §4
Canis familiaris [7] = assay: Diuretic activity was evaluated by measuring amount of Na+ during 0-6 h in urine of normotensive saline loaded dogs at 1.0 mg/kg, po; format: ADME, organism-based, Canis lupus familiaris; set-up: dose 1 mg/kg, route oral; conditions: dog, in vivo; procedure, shortened: as §1
[8] = Diuretic activity was evaluated by measuring amount of Cl- during 0-6 hr in urine of normotensive […] monkey at 1 mg/kg, po; format: ADME, organism-based; set-up: dose 1 mg/kg, route oral; conditions: simiiformes, in vivo
Procedure, shortened: (§5)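 Male and female cynomolgus monkeys, fasted 16–18 h with water until dosing, six per dose. Compound or vehicle was given by pediatric nasogastric tube, followed at once by a 50 mL/kg water load. Monkeys were kept in metabolism cages without food or water for 6 h. Urine was collected at 0–1, 1–2, 2–4 and 4–6 h, and volume, electrolytes, uric acid and glucose were measured.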

Rattus norvegicus [9] = assay: Percent change of arterial blood pressure in spontaneously hypertensive rats at the dose of 10 mg/kg (p.o.) after […] (control BP(mm Hg)=219); format: functional; conditions: route oral
Rattus norvegicus [10] = assay: Percent change of arterial blood pressure in spontaneously hypertensive rats at the dose of 1 mg/kg (p.o.) after […] (control BP(mm Hg)=215); format: functional; conditions: route oral
Rattus norvegicus [11] = assay: Diuretic activity was evaluated by measuring amount of K+ during 0-6 h in urine of normotensive saline loaded rats at 1.0 mg/kg, po; format: ADME, organism-based; set-up: dose 1 mg/kg, route oral; conditions: in vivo; procedure, shortened: as §4
[12] = Diuretic activity was evaluated by measuring amount of K+ during 0-6 hr in urine of normotensive water loaded monkey at 3mg/kg, po; conditions: simiiformes, in vivo
[13] = Diuretic activity was evaluated by measuring amount of K+ during 0-6 hr in urine of normotensive […] monkey at 30mg/kg, po; format: ADME, organism-based; conditions: simiiformes, in vivo; procedure, shortened: as §5
[14] = Diuretic activity was evaluated by measuring amount of K+ during 0-6 h in urine of […] at 10 mg/kg, po; format: ADME, organism-based; set-up: dose 10 mg/kg, route oral; conditions: simiiformes, in vivo; procedure, shortened: as §5
Canis familiaris [15] = assay: Diuretic activity was evaluated by measuring amount of Cl- during 0-6 h in urine of normotensive saline loaded dogs at 3.0 mg/kg, po; format: ADME, organism-based, Canis lupus familiaris; set-up: dose 3 mg/kg, route oral; conditions: dog, in vivo
Procedure, shortened: (§6)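 Conscious female dogs, each given one oral dose per experiment. Urine and heparinized venous plasma were taken at each collection time. Urine was centrifuged and chilled, and plasma was separated within 30 min. Both were assayed for Na+, K+, Cl−, urate and glucose. Results are mean excretion in mequiv kg−1 (6 h)−1, with at least two dogs per dose.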

Rattus norvegicus [16] = assay: Diuretic activity was evaluated by measuring amount of K+ during 0-6 h in urine of normotensive saline loaded rats at 100.0 mg/kg, po; format: ADME, organism-based; set-up: dose 100 mg/kg, route oral; conditions: in vivo; procedure, shortened: as §4
Canis familiaris [17] = assay: Diuretic activity was evaluated by measuring amount of Cl- during 0-6 h in urine of normotensive saline loaded dogs at 1.0 mg/kg, po; format: ADME, organism-based, Canis lupus familiaris; set-up: dose 1 mg/kg, route oral; conditions: dog, in vivo; procedure, shortened: as §6
Canis familiaris [18] = assay: Diuretic activity was evaluated by measuring amount of K+ during 0-6 hr in urine of normotensive saline loaded dogs at 0.1 mg/kg, po; format: ADME, organism-based, Canis lupus familiaris; set-up: dose 0.1 mg/kg, route oral; conditions: dog, in vivo; procedure, shortened: as §6
Rattus norvegicus [19] = assay: Diuretic activity was evaluated by measuring amount of Cl- during 0-6 hr in urine of normotensive saline loaded rats at 100.0mg/kg, po; format: ADME, organism-based; conditions: in vivo, 100 mg/kg; procedure, shortened: as §4
Rattus norvegicus [20] = assay: Diuretic activity was evaluated by measuring amount of Cl- during 0-6 hr in urine of normotensive saline loaded rats at 0.1 mg/kg, po; format: ADME, organism-based; set-up: dose 0.1 mg/kg, route oral; conditions: in vivo; procedure, shortened: as §4
[21] = Diuretic activity was evaluated by measuring amount of Na+ during 0-6 hr in urine of […] monkey at 3mg/kg, po; format: ADME, organism-based; conditions: simiiformes, in vivo; procedure, shortened: as §3
Rattus norvegicus [22] = assay: Oral dose necessary to produce an excretion of 2 mequiv of Na+/kg in the rat urine in the 4-h period after peroral administration; format: ADME, organism-based; conditions: in vivo
Rattus norvegicus [23] = assay: Diuretic activity was evaluated by measuring amount of K+ during 0-6 hr in urine of normotensive saline loaded rats at 3.0mg/kg, po; format: ADME, organism-based; conditions: in vivo, 3 mg/kg; procedure, shortened: as §2
Canis familiaris [24] = assay: Diuretic activity was evaluated by measuring amount of K+ during 0-6 hr in urine of normotensive saline loaded dogs at 0.03mg/kg, po; format: ADME, organism-based, Canis lupus familiaris; conditions: dog, in vivo; procedure, shortened: as §6
Canis familiaris [25] = assay: Diuretic activity was evaluated by measuring amount of K+ during 0-6 h in urine of normotensive saline loaded dogs at 1.0 mg/kg, po; format: ADME, organism-based, Canis lupus familiaris; set-up: dose 1 mg/kg, route oral; conditions: dog, in vivo; procedure, shortened: as §6
Rattus norvegicus [26] = assay: Diuretic activity was evaluated by measuring amount of K+ during 0-6 hr in urine of normotensive saline loaded rats at 0.1 mg/kg, po; format: ADME, organism-based; set-up: dose 0.1 mg/kg, route oral; conditions: in vivo; procedure, shortened: as §4
Rattus norvegicus [27] = assay: Diuretic activity was evaluated by measuring amount of Na+ during 0-6 hr in urine of normotensive saline loaded rats at 30.0mg/kg, po; format: ADME, organism-based; conditions: in vivo, 30 mg/kg; procedure, shortened: as §2
[28] = Diuretic activity was evaluated by measuring amount of K+ during 0-6 hr in urine of […] monkey at 1 mg/kg, po; format: ADME, organism-based; set-up: dose 1 mg/kg, route oral; conditions: simiiformes, in vivo; procedure, shortened: as §5
Canis familiaris [29] = assay: Diuretic activity was evaluated by measuring amount of Cl- during 0-6 h in urine of normotensive saline loaded dogs at 0.3mg/kg, po; format: ADME, organism-based, Canis lupus familiaris; conditions: dog, in vivo; procedure, shortened: as §6
Rattus norvegicus [30] = assay: Diuretic activity was evaluated by measuring amount of Cl- during 0-6 hr in urine of normotensive saline loaded rats at 3.0mg/kg, po; format: ADME, organism-based; conditions: in vivo, 3 mg/kg; procedure, shortened: as §4

CCOC(=O)COc1ccc(C(=O)c2ccc(O)c(CN)c2)c(Cl)c1Cl.Cl
Diuretic activity (Canis familiaris [1]): 0.5 m equiv kg-1 | Diuretic activity (Rattus norvegicus [2]): 9.6 m equiv kg-1 | Diuretic activity [3]: 6.6 m equiv kg-1 | Diuretic activity (Rattus norvegicus [4]): 6.6 m equiv kg-1 | Diuretic activity (Rattus norvegicus [5]): 11.3 m equiv kg-1 | Diuretic activity (Rattus norvegicus [6]): 2.7 m equiv kg-1 | Diuretic activity (Canis familiaris [7]): 5 m equiv kg-1 | Diuretic activity [8]: 2.7 m equiv kg-1 | Change (Rattus norvegicus [9]): -31% | Change (Rattus norvegicus [10]): -17% | Diuretic activity (Rattus norvegicus [11]): 3 m equiv kg-1 | Diuretic activity [12]: 1.1 m equiv kg-1 | Diuretic activity [13]: 1.5 m equiv kg-1 | Diuretic activity [14]: 1.3 m equiv kg-1 | Diuretic activity (Canis familiaris [15]): 7.9 m equiv kg-1 | Diuretic activity (Rattus norvegicus [16]): 3.6 m equiv kg-1 | Diuretic activity (Canis familiaris [17]): 6.2 m equiv kg-1 | Diuretic activity (Canis familiaris [18]): 0.6 m equiv kg-1 | Diuretic activity (Rattus norvegicus [19]): 16.6 m equiv kg-1 | Diuretic activity (Rattus norvegicus [20]): 8.1 m equiv kg-1 | Diuretic activity [21]: 5.3 m equiv kg-1 | ED2 (Rattus norvegicus [22]): 3 mg/kg | Diuretic activity (Rattus norvegicus [23]): 3.8 m equiv kg-1 | Diuretic activity (Canis familiaris [24]): 0.3 m equiv kg-1 | Diuretic activity (Canis familiaris [25]): 1.6 m equiv kg-1 | Diuretic activity (Rattus norvegicus [26]): 2.6 m equiv kg-1 | Diuretic activity (Rattus norvegicus [27]): 14.8 m equiv kg-1 | Diuretic activity [28]: 0.7 m equiv kg-1 | Diuretic activity (Canis familiaris [29]): 3 m equiv kg-1 | Diuretic activity (Rattus norvegicus [30]): 16.3 m equiv kg-1
